Source: ChEMBL document CHEMBL1136075, “Synthesis of the novel liqustrazine derivatives and Their protective effect on injured vascular endothelial cell damaged by hydrogen peroxide” (2003)
The source made the active and inactive calls. The calls are words filed in the database; no cut-off is given here.

Tested on: HUVEC
Assay: Maximum stimulation of proliferation rate of human umbilical vascular endothelial cells (HUVECs) by the compound at a concentration of 0.1-1.5 mM; NA is not active
Format: functional, cell-based
Procedure, shortened: (§1)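 Cultured human umbilical vein endothelial cells (normal, uninjured) exposed to compound over 0.1–1.5 mmol L⁻¹; viability by MTT, absorbance at 570 nm. Proliferation rate P(%) = (A − A0)/A0, with A0 the vehicle-treated control wells. The maximum P over the concentrations tested is reported. Mean ± SEM, n=6 wells.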

Structure (SMILES) | Pmax
Cc1nc(C)c(COC(=O)c2ccc(Br)cc2)nc1C | inactive
Cc1nc(C)c(COC(=O)c2ccc(Br)cc2Br)nc1C | inactive

Tested on: HUVEC
Assay: Maximum stimulation of proliferation rate of human umbilical vascular endothelial cells (HUVECs) by the compound at a concentration of 0.1 mM
Format: functional
Procedure, shortened: as §1

Structure (SMILES) | Pmax
Cc1nc(C)c(COC(=O)c2cccc(Cl)c2)nc1C | 59.32%
Cc1nc(C)c(COC(=O)Cc2ccccc2)nc1C | 76.11%
Cc1nc(C)c(COC(=O)C(C)(C)Oc2ccc(Cl)cc2)nc1C | 87.85%
CC(=O)Oc1ccccc1C(=O)OCc1nc(C)c(C)nc1C | 70.88%
COc1cc(C(=O)OCc2nc(C)c(C)nc2C)cc(OC)c1OC | 45.8%
COc1ccc(/C=C/C(=O)OCc2nc(C)c(C)nc2C)c(OC)c1 | 70.16%
COc1ccc(/C=C/C(=O)OCc2nc(C)c(C)nc2C)cc1 | 75.45%
COc1ccccc1C(=O)OCc1nc(C)c(C)nc1C | 71.95%
Cc1nc(C)c(COC(=O)CCc2ccccc2)nc1C | 80.54%
COc1cc(/C=C/C(=O)OCc2nc(C)c(C)nc2C)ccc1O | 83.87%
COc1ccc(C(=O)OCc2nc(C)c(C)nc2C)cc1OC | 52.95%
COc1ccc(C(=O)OCc2nc(C)c(C)nc2C)cc1 | 66.04%
Cc1nc(C)c(COC(=O)c2cccnc2)nc1C | 88.57%
Cc1nc(C)c(COC(=O)c2ccc(Cl)cc2)nc1C | 82.55%

Tested on: HUVEC
Assay: Maximum stimulation of proliferation rate of human umbilical vascular endothelial cells (HUVECs) by the compound at a concentration of 0.6 mM
Format: functional
Procedure, shortened: as §1

Structure (SMILES) | Pmax
Cc1nc(C)c(COC(=O)c2ccco2)nc1C | 69.39%
Cc1nc(C)c(C)nc1C [LIGUSTRAZINE] | 20.66%
Cc1nc(C)c(COC(=O)c2ccccc2)nc1C | 37%
Cc1nc(C)c(COC(=O)/C=C/c2ccccc2)nc1C | 77.32%
Cc1nc(C)c(CO)nc1C | 28.03%
Cc1nc(C)c(COC(=O)c2ccccc2Cl)nc1C | 32.1%

Tested on: HUVEC
Assay: Maximum stimulation of proliferation rate of human umbilical vascular endothelial cells (HUVECs) by the compound at a concentration of 1.5 mM
Format: functional
Procedure, shortened: as §1

Structure (SMILES) | Pmax
Cc1nc(C)c(COC(=O)c2ccccc2I)nc1C | 61.36%
